Measured values taken from ChEMBL document CHEMBL1136887, “Synthesis and evaluation of pharmacological profile of 1-aryl-6,7-dimethoxy-3,4-dihydroisoquinoline-2(1H)-sulfonamides” (Bioorg Med Chem, 2009).

Columns and labels:
Mus musculus [1] = test: Anticonvulsant activity in ip dosed DBA/2 mouse assessed as inhibition of auditory stimulation-induced tonic seizures administered 30 mins before auditory stimulation; type: functional; conditions: DBA/2, ip
Procedure, shortened: (§1)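 DBA/2 mice (8-12 g, 22-25 days old, either sex), groups of 10, given vehicle or drug ip and exposed to auditory stimulation 30 min later. Latency to and incidence of each seizure phase scored. ED50 per seizure phase derived from dose–response curves by Litchfield–Wilcoxon, with 95% confidence limits; at least 32 animals per ED50. Fisher's exact test used for incidence.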

Mus musculus [2] = test: Anticonvulsant activity in ip dosed DBA/2 mouse assessed as inhibition of auditory stimulation-induced clonic seizures administered 30 mins before auditory stimulation; type: functional; conditions: DBA/2, ip; procedure, shortened: as §1
Carbonic anhydrase 9 = Carbonic anhydrase 9 (Homo sapiens, UniProt Q16790); test: Inhibition of human recombinant carbonic anhydrase 9 catalytic domain by stopped flow CO2 hydration method

**Q.** What does the source list for `COc1cc2c(cc1OC)C(c1ccc(N)cc1)N(S(N)(=O)=O)CC2` (stereo not drawn)?
**A.** ED50 (Mus musculus [1]): 3.6 µmol/kg; ED50 (Mus musculus [2]): 17.7 µmol/kg

**Q.** Which ED50 (Mus musculus [1]) does the source give for `COc1cc2c(cc1OC)C(c1ccc(C)cc1)NCC2` (stereo not drawn) here?
**A.** 36.5 µmol/kg

**Q.** What about the ED50 (Mus musculus [2]) of the same molecule?
**A.** 48.6 µmol/kg

**Q.** `COc1cc2c(cc1OC)C(c1ccc(C)cc1)N(S(N)(=O)=O)CC2` (stereo not drawn) was tested. Which ED50 (Mus musculus [1]) did it give?
**A.** 51.7 µmol/kg

**Q.** What about the Ki (Carbonic anhydrase 9) of the same molecule?
**A.** 6.75 µM

**Q.** What about the ED50 (Mus musculus [2]) of the same molecule?
**A.** 97.1 µmol/kg

**Q.** What does the source list for `CC1(C)O[C@@H]2[C@@H](CO[C@@]3(COS(N)(=O)=O)OC(C)(C)O[C@@H]23)O1` [TOPIRAMATE]?
**A.** ED50 (Mus musculus [1]): 18 µmol/kg; ED50 (Mus musculus [2]): 35.7 µmol/kg

**Q.** With `COc1cc2c(cc1OC)C(c1cccc([N+](=O)[O-])c1)N(S(N)(=O)=O)CC2` (stereo not drawn) as the molecule, how does the ED50 (Mus musculus [1]) read?
**A.** > 100 µmol/kg

**Q.** What about the Ki (Carbonic anhydrase 9) of the same molecule?
**A.** 6.45 µM

**Q.** What about the ED50 (Mus musculus [2]) of the same molecule?
**A.** > 100 µmol/kg

**Q.** For `COc1cc2c(cc1OC)C(c1ccc(C#N)cc1)N(S(N)(=O)=O)CC2` (stereo not drawn), which ED50 (Mus musculus [1]) is on record?
**A.** > 100 µmol/kg

**Q.** And the Ki (Carbonic anhydrase 9)?
**A.** 4.98 µM

**Q.** What about the ED50 (Mus musculus [2]) of the same molecule?
**A.** > 100 µmol/kg

**Q.** `COc1cc2c(cc1OC)C(c1ccccc1)N(S(N)(=O)=O)CC2` (stereo not drawn) was tested. Which ED50 (Mus musculus [1]) did it give?
**A.** 7.82 µmol/kg

**Q.** And the ED50 (Mus musculus [2])?
**A.** > 100 µmol/kg

**Q.** How did the ED50 (Mus musculus [1]) turn out when `COc1cc2c(cc1OC)C(c1ccc(Br)cc1)N(S(N)(=O)=O)CC2` (stereo not drawn) was run?
**A.** 67.3 µmol/kg

**Q.** And the Ki (Carbonic anhydrase 9)?
**A.** 8.2 µM

**Q.** And the ED50 (Mus musculus [2])?
**A.** > 100 µmol/kg

**Q.** Which ED50 (Mus musculus [1]) does the source give for `COc1cc2c(cc1OC)C(c1ccc(N)cc1)NCC2` (stereo not drawn) here?
**A.** 28.6 µmol/kg

**Q.** What about the ED50 (Mus musculus [2]) of the same molecule?
**A.** 46.6 µmol/kg

**Q.** Which ED50 (Mus musculus [1]) does the source give for `COc1cc2c(cc1OC)C(c1cccc(N)c1)NCC2` (stereo not drawn) here?
**A.** 18.2 µmol/kg

**Q.** And the ED50 (Mus musculus [2])?
**A.** 40.4 µmol/kg

**Q.** With `COc1cc2c(cc1OC)C(c1cccc(N)c1)N(S(N)(=O)=O)CC2` (stereo not drawn) as the molecule, how does the ED50 (Mus musculus [1]) read?
**A.** 65.8 µmol/kg

**Q.** What about the Ki (Carbonic anhydrase 9) of the same molecule?
**A.** 8.13 µM

**Q.** And the ED50 (Mus musculus [2])?
**A.** > 100 µmol/kg

**Q.** Which ED50 (Mus musculus [1]) does the source give for `COc1cc2c(cc1OC)C(c1cccc([N+](=O)[O-])c1)NCC2` (stereo not drawn) here?
**A.** 7.2 µmol/kg

**Q.** What about the ED50 (Mus musculus [2]) of the same molecule?
**A.** 19.3 µmol/kg

**Q.** For `COc1cc2c(cc1OC)C(c1ccc(Cl)cc1)N(S(N)(=O)=O)CC2` (stereo not drawn), which ED50 (Mus musculus [1]) is on record?
**A.** 7.25 µmol/kg

**Q.** What about the Ki (Carbonic anhydrase 9) of the same molecule?
**A.** 7.54 µM

**Q.** What about the ED50 (Mus musculus [2]) of the same molecule?
**A.** 23.5 µmol/kg

**Q.** Which ED50 (Mus musculus [1]) does the source give for `COc1cc2c(cc1OC)C(c1ccc(F)cc1)N(S(N)(=O)=O)CC2` (stereo not drawn) here?
**A.** 41.8 µmol/kg

**Q.** What about the ED50 (Mus musculus [2]) of the same molecule?
**A.** > 100 µmol/kg

**Q.** With `COc1cc2c(cc1OC)C(c1ccc([N+](=O)[O-])cc1)NCC2` (stereo not drawn) as the molecule, how does the ED50 (Mus musculus [1]) read?
**A.** 56.1 µmol/kg

**Q.** What about the ED50 (Mus musculus [2]) of the same molecule?
**A.** 101 µmol/kg

**Q.** How did the ED50 (Mus musculus [1]) turn out when `COc1cc2c(cc1OC)C(c1ccc(F)cc1)NCC2` (stereo not drawn) was run?
**A.** 26.4 µmol/kg

**Q.** What about the ED50 (Mus musculus [2]) of the same molecule?
**A.** 57.8 µmol/kg

**Q.** Which results are given for `COc1cc2c(cc1OC)C(c1ccc(Br)cc1)N(C(=O)CN1CCCCC1)CC2` (stereo not drawn)?
**A.** ED50 (Mus musculus [1]): 8.17 µmol/kg; ED50 (Mus musculus [2]): 12.7 µmol/kg

**Q.** `COc1cc2c(cc1OC)C(c1ccc(Cl)cc1)NCC2` (stereo not drawn) was tested. Which ED50 (Mus musculus [1]) did it give?
**A.** 19.3 µmol/kg

**Q.** And the ED50 (Mus musculus [2])?
**A.** 20.1 µmol/kg

**Q.** Which results are given for `COc1cc2c(cc1OC)C(c1ccc([N+](=O)[O-])cc1)N(S(N)(=O)=O)CC2` (stereo not drawn)?
**A.** ED50 (Mus musculus [1]): > 100 µmol/kg; Ki (Carbonic anhydrase 9): 0.48 µM; ED50 (Mus musculus [2]): > 100 µmol/kg

**Q.** With `COc1cc2c(cc1OC)C(c1ccccc1)NCC2` (stereo not drawn) as the molecule, how does the ED50 (Mus musculus [1]) read?
**A.** 19.3 µmol/kg

**Q.** What about the ED50 (Mus musculus [2]) of the same molecule?
**A.** 44.8 µmol/kg

**Q.** How did the ED50 (Mus musculus [1]) turn out when `COc1cc2c(cc1OC)C(c1ccc(Cl)cc1)N(C(C)=O)CC2` (stereo not drawn) was run?
**A.** 2.39 µmol/kg

**Q.** And the ED50 (Mus musculus [2])?
**A.** 4.18 µmol/kg

**Q.** Which results are given for `COc1cc2c(cc1OC)C(c1ccc(C#N)cc1)NCC2` (stereo not drawn)?
**A.** ED50 (Mus musculus [1]): 48.6 µmol/kg; ED50 (Mus musculus [2]): > 100 µmol/kg

**Q.** Which results are given for `COc1cc2c(cc1OC)C(c1ccc(Br)cc1)NCC2` (stereo not drawn)?
**A.** ED50 (Mus musculus [1]): 12.5 µmol/kg; ED50 (Mus musculus [2]): 30.6 µmol/kg
